Test results published in ChEMBL document CHEMBL1143425, “Paradoxical growth effect of caspofungin observed on biofilms and planktonic cells of five different Candida species” (2007).
≈ marks a conversion by molar mass, not a printed value. Calls of active or inactive are those of the source.

Assays:
Candida orthopsilosis [1] = test: Effect on morphology in Candida orthopsilosis grown as biofilm assessed as rounding and clumping at 32 ug/ml after 48 hrs; format: functional, organism-based
Procedure, shortened: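 Biofilms formed in RPMI 1640 wells were exposed to caspofungin for 48 h and compared with drug-free control wells. Wells were examined in the plate under an inverted light microscope at ×200 and photographed.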

Candida orthopsilosis [2] = test: Antimicrobial activity against Candida orthopsilosis BR-A36 grown as biofilm after 48 hrs by XTT reduction assay; format: functional; conditions: Lodderomyces orthopsilosis
Procedure, shortened: (§1)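 Isolates were grown on Sabouraud agar (30°C, 24 h), then overnight in RPMI 1640 with MOPS, pH 7.0, at 35°C with shaking. Cells were washed and set to ~1 × 10^7 cells/ml, attached 1.5 h at 37°C, and grown 24 h. Biofilms were then exposed to caspofungin in 10 twofold dilutions (2–1,024 μg/ml) for 48 h at 35°C with shaking. Read-out was XTT-menadione, 1 h, 35°C, dark, A490, cell-free blank subtracted. MIC was the 50% drop in activity versus drug-free control. Tested in duplicate.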

Candida orthopsilosis [3] = test: Antimicrobial activity against Candida orthopsilosis BR-A34 grown as planktonic cell assessed as concentration producing paradoxical growth after 48 hrs by XTT reduction assay; format: functional
Procedure, shortened: (§2)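 Planktonic cells were tested by CLSI M27-A2 broth microdilution with caspofungin in water, incubated 48 h. XTT-menadione was added to each well, plates were held 1 h at 35°C in the dark and centrifuged, and supernatant absorbance was read at 490 nm. MIC was defined as 50% decrease in metabolic activity versus drug-free control. PG was defined as ≥20% of control activity at concentrations above MIC.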

Candida parapsilosis = test: Antimicrobial activity against Candida parapsilosis BR-A27 grown as biofilm after 48 hrs by XTT reduction assay; format: functional; conditions: Lodderomyces parapsilosis
Procedure, shortened: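 Clinical isolates were grown overnight (18 h, 35°C, 120 rpm) in RPMI 1640 with MOPS, pH 7.0, then washed and set to ~1 × 10^7 cells/ml. Cells attached for 1.5 h at 37°C, 75 rpm, then biofilms grew 24 h. Caspofungin was given as doubling dilutions of 2–1,024 μg/ml for 48 h at 35°C, 75 rpm. Read-out was XTT-menadione in PBS, 1 h at 35°C in the dark, A490, cell-free blank subtracted. MIC was a 50% drop in activity versus drug-free; PG was >50% of control above MIC. Run in duplicate.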

Candida albicans [4] = test: Antimicrobial activity against Candida albicans BR-A2 grown as planktonic cell assessed as concentration producing paradoxical growth after 48 hrs by XTT reduction assay; format: functional; procedure, shortened: as §2
Candida orthopsilosis [5] = test: Antimicrobial activity against Candida orthopsilosis BR-A37 grown as biofilm after 48 hrs by XTT reduction assay; format: functional; conditions: Lodderomyces orthopsilosis; procedure, shortened: as §1
Candida albicans [6] = test: Antimicrobial activity against Candida albicans BR-A4 grown as biofilm after 48 hrs by XTT reduction assay; format: functional; procedure, shortened: as §1
Candida orthopsilosis [7] = test: Antimicrobial activity against Candida orthopsilosis BR-A36 grown as planktonic cell assessed as paradoxical growth after 48 hrs by XTT reduction assay; format: functional, organism-based; procedure, shortened: as §2
Candida orthopsilosis [8] = test: Antimicrobial activity against Candida orthopsilosis BR-A37 grown as planktonic cell after 48 hrs by XTT reduction assay; format: functional; conditions: Lodderomyces orthopsilosis
Procedure, shortened: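 Planktonic broth microdilution followed CLSI M27-A2, with caspofungin dissolved in water. After 48 h, XTT-menadione was added to the wells and plates were kept 1 h at 35°C in the dark. Plates were then centrifuged and supernatant A490 was read. MIC was the lowest concentration giving a 50% decrease in metabolic activity versus drug-free control. Paradoxical growth was defined as ≥20% of control activity above the MIC.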

Candida orthopsilosis [9] = test: Effect on morphology in Candida orthopsilosis grown as planktonic cells assessed as rounding and clumping at 64 ug/ml after 48 hrs; format: functional, organism-based
Procedure, shortened: (§3)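 Cells were taken from caspofungin-containing and drug-free wells of the planktonic broth microdilution test after 48 h. They were examined by light microscopy at ×400.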

Candida orthopsilosis [10] = test: Antimicrobial activity against Candida orthopsilosis BR-A39 grown as biofilm assessed as concentration producing paradoxical growth after 48 hrs by XTT reduction assay; format: functional
Procedure, shortened: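 Sabouraud-grown cells were shaken overnight (18 h, 120 rpm, 35°C) in RPMI 1640 with MOPS at pH 7.0, then washed and set at ~1 × 10^7 cells/ml. Attachment lasted 1.5 h at 37°C, and growth ran 24 h before challenge. Caspofungin was added in RPMI at 2–1,024 μg/ml (10 doublings) for 48 h at 35°C with shaking. XTT-menadione was read at 490 nm after 1 h at 35°C in the dark, with blank wells subtracted. MIC was taken as 50% reduction versus drug-free wells, and PG as >50% of control above MIC. Assays were run in duplicate.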

Candida albicans [11] = test: Effect on morphology in Candida albicans grown as planktonic cells assessed as inhibition of hyphae and pseudohyphae at 16 ug/ml after 48 hrs; format: functional, organism-based; procedure, shortened: as §3

CC[C@H](C)C[C@H](C)CCCCCCCCC(=O)N[C@H]1C[C@@H](O)[C@@H](NCCN)NC(=O)[C@@H]2[C@@H](O)CCN2C(=O)[C@H]([C@H](O)CCN)NC(=O)[C@H]([C@H](O)[C@@H](O)c2ccc(O)cc2)NC(=O)[C@@H]2C[C@@H](O)CN2C(=O)[C@H]([C@@H](C)O)NC1=O [CASPOFUNGIN]
Activity (Candida orthopsilosis [1]): Active | MIC (Candida orthopsilosis [2]): 2 µg/mL (≈ 1.83 µM) | Activity (Candida orthopsilosis [3]): 4 µg/mL | MIC (Candida parapsilosis): 256 µg/mL (≈ 234 µM) | Activity (Candida albicans [4]): 16 µg/mL | MIC (Candida orthopsilosis [5]): 2 µg/mL (≈ 1.83 µM) | MIC (Candida albicans [6]): 2 µg/mL (≈ 1.83 µM) | Activity (Candida orthopsilosis [7]): inactive | MIC (Candida orthopsilosis [8]): 2 µg/mL (≈ 1.83 µM) | Activity (Candida orthopsilosis [9]): Active | Activity (Candida orthopsilosis [10]): 32 µg/mL | Activity (Candida albicans [11]): Active
